Results published in article PMC3736091 (Molecular cancer therapeutics, 2013).

Experiments:
SW620 cells = test: Clonogenic survival assay, SW620; assay type: cell-based, human; conditions: 16 hr
Summary of the method: (§1)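 Clonogenic assay in RPMI 1640 + 10% FBS, 37°C, 5% CO2, <30 passages; HCT116-N7 stably expresses HPV16 E6. Exponentially growing cells had 16 h exposure to cytotoxic (etoposide, doxorubicin or camptothecin; etoposide 1 μM for the bar data) ± test compound 1 μM in 0.5% DMSO, then were seeded for colonies. Survival was normalised to DMSO or inhibitor-alone control. Enhancement factor = survival cytotoxic alone ÷ survival combination, per experiment; 3 independent experiments.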

LoVo cells = test: Clonogenic survival assay, LoVo; assay type: cell-based, human; conditions: LoVo, 16 hr
Summary of the method: as §1

human tumour cell lines = conditions: cited from earlier work
[1] = Plasma and tumour concentrations in SW620 tumour-bearing nude mice; assay type: in vivo
Summary of the method: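 Female CD-1 nude mice carried SW620 s.c. flank xenografts (1×10^7 cells) of ~650 mm³. Test compound was given at 50 mg/kg i.p. in equimolar phosphoric acid/saline, pH 4. The comparator ATM inhibitor was given at 10 mg/kg i.p. in phosphoric acid, 5% DMSO, 10% encapsin, pH 4. Dosing volume was 10 ml/kg. Plasma and tumour were sampled at 1 and 4 h and analysed by HPLC; the tumour detection limit was 0.5 μM.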

[2] = molecular target: ATM activity in SW620 cells (Homo sapiens, UniProt Q13315); test: Inhibition of cellular ATM activity, SW620; assay type: cell-based; conditions: 10 μM
Sequence of ATM activity in SW620 cells (Q13315 whole entry): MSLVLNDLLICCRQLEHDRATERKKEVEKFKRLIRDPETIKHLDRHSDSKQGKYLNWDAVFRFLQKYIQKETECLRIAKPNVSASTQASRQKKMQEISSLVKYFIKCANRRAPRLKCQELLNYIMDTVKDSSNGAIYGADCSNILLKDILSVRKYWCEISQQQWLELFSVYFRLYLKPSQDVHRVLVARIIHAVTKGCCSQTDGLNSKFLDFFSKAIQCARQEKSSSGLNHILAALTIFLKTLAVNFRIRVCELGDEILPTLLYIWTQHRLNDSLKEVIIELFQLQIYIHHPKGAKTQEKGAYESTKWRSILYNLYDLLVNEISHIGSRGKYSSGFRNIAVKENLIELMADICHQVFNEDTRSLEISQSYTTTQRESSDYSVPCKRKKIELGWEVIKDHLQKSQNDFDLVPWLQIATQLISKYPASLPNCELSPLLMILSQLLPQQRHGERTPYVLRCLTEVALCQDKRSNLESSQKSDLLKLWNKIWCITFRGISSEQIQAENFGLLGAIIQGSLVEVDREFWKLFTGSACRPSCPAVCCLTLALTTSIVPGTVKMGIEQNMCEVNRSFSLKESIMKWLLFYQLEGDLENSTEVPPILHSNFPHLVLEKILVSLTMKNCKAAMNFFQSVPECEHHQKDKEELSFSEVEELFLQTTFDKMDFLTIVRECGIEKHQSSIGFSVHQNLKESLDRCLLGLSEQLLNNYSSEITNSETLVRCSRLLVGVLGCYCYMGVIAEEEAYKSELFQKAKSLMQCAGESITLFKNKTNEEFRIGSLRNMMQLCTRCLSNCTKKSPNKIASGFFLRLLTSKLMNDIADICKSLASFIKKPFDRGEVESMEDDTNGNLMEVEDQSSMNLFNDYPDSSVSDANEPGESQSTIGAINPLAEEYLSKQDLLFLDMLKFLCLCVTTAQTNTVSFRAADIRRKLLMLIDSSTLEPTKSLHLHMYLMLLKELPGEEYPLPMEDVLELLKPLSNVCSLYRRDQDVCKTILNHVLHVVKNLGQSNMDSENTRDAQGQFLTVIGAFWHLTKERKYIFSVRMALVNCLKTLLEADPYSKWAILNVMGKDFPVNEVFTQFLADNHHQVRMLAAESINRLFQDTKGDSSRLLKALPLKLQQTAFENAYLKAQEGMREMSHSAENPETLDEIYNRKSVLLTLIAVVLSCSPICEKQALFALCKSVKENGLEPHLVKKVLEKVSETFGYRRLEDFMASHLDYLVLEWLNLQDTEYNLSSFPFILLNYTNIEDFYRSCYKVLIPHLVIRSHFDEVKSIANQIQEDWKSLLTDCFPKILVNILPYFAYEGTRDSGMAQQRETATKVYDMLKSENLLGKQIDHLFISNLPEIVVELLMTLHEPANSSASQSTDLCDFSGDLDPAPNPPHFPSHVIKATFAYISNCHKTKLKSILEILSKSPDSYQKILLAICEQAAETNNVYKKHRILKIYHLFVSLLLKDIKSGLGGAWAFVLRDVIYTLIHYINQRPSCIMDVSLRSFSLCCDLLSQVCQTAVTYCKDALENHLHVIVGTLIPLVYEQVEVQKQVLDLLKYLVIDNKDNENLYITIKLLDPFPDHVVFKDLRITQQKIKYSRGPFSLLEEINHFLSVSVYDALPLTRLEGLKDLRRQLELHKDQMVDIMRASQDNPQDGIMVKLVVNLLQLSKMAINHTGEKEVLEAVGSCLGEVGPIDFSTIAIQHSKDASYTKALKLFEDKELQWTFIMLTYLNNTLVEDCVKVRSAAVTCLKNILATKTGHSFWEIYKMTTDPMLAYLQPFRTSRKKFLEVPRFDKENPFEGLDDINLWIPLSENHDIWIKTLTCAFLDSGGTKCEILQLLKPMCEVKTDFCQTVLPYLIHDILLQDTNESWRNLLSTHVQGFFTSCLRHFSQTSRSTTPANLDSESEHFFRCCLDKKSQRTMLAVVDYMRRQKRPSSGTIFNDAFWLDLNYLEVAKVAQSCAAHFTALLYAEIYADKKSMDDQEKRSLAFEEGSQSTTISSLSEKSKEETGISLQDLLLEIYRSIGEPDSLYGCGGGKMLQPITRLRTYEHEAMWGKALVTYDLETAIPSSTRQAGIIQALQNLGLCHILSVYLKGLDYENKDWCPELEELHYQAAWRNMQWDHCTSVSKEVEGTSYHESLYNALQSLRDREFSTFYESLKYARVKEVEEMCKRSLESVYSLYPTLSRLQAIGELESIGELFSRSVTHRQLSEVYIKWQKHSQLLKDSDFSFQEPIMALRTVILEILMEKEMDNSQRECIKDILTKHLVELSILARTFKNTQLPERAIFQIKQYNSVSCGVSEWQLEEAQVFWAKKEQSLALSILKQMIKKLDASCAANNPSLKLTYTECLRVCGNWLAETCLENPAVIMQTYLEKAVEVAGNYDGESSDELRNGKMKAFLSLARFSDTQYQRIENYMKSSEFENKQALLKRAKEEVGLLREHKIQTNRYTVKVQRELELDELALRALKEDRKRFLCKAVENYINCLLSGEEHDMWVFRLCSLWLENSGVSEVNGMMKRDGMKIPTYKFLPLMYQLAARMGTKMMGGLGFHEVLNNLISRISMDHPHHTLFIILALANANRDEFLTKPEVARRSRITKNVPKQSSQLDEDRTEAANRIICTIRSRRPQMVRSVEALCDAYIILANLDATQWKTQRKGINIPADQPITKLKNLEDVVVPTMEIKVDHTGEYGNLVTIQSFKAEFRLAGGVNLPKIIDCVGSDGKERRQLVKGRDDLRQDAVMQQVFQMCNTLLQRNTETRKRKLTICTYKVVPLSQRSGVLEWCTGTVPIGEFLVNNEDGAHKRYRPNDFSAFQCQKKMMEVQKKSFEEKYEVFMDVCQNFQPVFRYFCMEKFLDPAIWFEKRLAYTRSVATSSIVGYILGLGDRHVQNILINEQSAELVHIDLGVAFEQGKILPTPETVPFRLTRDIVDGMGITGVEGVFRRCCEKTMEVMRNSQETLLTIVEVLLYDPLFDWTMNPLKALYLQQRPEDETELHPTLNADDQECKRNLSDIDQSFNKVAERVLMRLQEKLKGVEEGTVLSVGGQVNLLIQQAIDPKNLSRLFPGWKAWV

PI4K = conditions: read-out: Enzyme IC50 PI4K; purified enzyme; data previously reported; cited from earlier work
PI3K = conditions: read-out: Enzyme IC50 PI3K; purified enzyme; data previously reported; cited from earlier work
ATR = ATR (Homo sapiens, UniProt Q13535); conditions: read-out: Enzyme IC50 ATR; purified enzyme; data previously reported; cited from earlier work

CC[C@@]1(O)C(=O)OCc2c1cc1n(c2=O)Cc2cc3ccccc3nc2-1 [Camptothecin, camptothecin, reference compound]
% Survival Cytotoxic alone (SW620 cells; SW620, cytotoxic 10 nM): 2.4 ± 0.2% | % Survival Cytotoxic alone (LoVo cells; cytotoxic 10 nM): 33 ± 7.9%

COc1cccc2c1C(=O)c1c(O)c3c(c(O)c1C2=O)C[C@@](O)(C(=O)CO)C[C@@H]3O[C@H]1C[C@H](N)[C@H](O)[C@H](C)O1 [Doxorubicin, doxorubicin, reference compound]
% Survival Cytotoxic alone (SW620 cells; SW620, cytotoxic 10 nM): 50 ± 9% | % Survival Cytotoxic alone (SW620 cells; SW620, cytotoxic 100 nM): 0.02 ± 0.01% | % Survival Cytotoxic alone (LoVo cells; cytotoxic 10 nM): 47 ± 3.1% | % Survival Cytotoxic alone (LoVo cells; cytotoxic 100 nM): 2.1 ± 0.5%

COc1cc([C@@H]2c3cc4c(cc3[C@@H](O[C@@H]3O[C@@H]5CO[C@@H](C)O[C@H]5[C@H](O)[C@H]3O)[C@H]3COC(=O)[C@H]23)OCO4)cc(OC)c1O [Etoposide, etoposide, reference compound]
% Survival Cytotoxic alone (SW620 cells; SW620, cytotoxic 100 nM): 89 ± 8.3% | % Survival Cytotoxic alone (SW620 cells; SW620, cytotoxic 1 μM): 3.8 ± 1.1% | % Survival Cytotoxic alone (LoVo cells; cytotoxic 100 nM): 58 ± 8.3% | % Survival Cytotoxic alone (LoVo cells; cytotoxic 1 μM): 3.9 ± 0.8%

O=c1cc(-c2cccc3c2Sc2ccccc2S3)oc(N2CCOCC2)c1 [KU55933]
Concentration needed to induce in vitro chemo- and radio-sensitisation (human tumour cell lines): 10 µM | Tumour concentration ([1]; 10 mg/kg i.p., SW620 xenograft, below limit of detection): < 0.5 µM | Plasma concentration ([1]; single dose 10 mg/kg i.p., SW620-bearing nude mice): over 1 μM | Inhibition of ATM activity [2]: substantially inhibited ATM activity | IC50 (PI4K): > 10 µM | IC50 (PI3K): 1.7 µM | IC50 (ATR): > 10 µM
